Results taken from ChEMBL document CHEMBL4699659, “Discovery of 4-amino-1H-pyrazolo[3,4-d]pyrimidin derivatives as novel discoidin domain receptor 1 (DDR1) inhibitors” (Bioorg Med Chem, 2021).
pIC50: −log10 of the molar value.

Tests used:
HCT-116 [1] = assay: Antiproliferative activity against human HCT-116 cells overexpressing DDR1 assessed as inhibition of cell proliferation at 10 uM measured after 72 hrs by MTT assay relative to control; type: functional
Method in brief: (§1)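 Adherent cells seeded at 3000–4000 per well, then given compound at 10 μM in 100 μL medium on day two. After 72 h, MTT added for a further 4–5 h and absorbance read at 570 nm. Percent growth inhibition taken from sample absorbance as a ratio to untreated control.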

MDA-MB-231 [2] = assay: Antiproliferative activity against human MDA-MB-231 cells overexpressing DDR1 assessed as inhibition of cell proliferation at 10 uM measured after 72 hrs by MTT assay relative to control; type: functional; method in brief: as §1
[3] = target: Epithelial discoidin domain-containing receptor 1 (Homo sapiens, UniProt Q08345); assay: Inhibition of DDR1 (unknown origin) using fluorescein-poly GAT as substrate measured after 1 hr by LANCE ULTRA kinase assay
Sequence of Epithelial discoidin domain-containing receptor 1 (Q08345 whole entry, the tested form may be a part): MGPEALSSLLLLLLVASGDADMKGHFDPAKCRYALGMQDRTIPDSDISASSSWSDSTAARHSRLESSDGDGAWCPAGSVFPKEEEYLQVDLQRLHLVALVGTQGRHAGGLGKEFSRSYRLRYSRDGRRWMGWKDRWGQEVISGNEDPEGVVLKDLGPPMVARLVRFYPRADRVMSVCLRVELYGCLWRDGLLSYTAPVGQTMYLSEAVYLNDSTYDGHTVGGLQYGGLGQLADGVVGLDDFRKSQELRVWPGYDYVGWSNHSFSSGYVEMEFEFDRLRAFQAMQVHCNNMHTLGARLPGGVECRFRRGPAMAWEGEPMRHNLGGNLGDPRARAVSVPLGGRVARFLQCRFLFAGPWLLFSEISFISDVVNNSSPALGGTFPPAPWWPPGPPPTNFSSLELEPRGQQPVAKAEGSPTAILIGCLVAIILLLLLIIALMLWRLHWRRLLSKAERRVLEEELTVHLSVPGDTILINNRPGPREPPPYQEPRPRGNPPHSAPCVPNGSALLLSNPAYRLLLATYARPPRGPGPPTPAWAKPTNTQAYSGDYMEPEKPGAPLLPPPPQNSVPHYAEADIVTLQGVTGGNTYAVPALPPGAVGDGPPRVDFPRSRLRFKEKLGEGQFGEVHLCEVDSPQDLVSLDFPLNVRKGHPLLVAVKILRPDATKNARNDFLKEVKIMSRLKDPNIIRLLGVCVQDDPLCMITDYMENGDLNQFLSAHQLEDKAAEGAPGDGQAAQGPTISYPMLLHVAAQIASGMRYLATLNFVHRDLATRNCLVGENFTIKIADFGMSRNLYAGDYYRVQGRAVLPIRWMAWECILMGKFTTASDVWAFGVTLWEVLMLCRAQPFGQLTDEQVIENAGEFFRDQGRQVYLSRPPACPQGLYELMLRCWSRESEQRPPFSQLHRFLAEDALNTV

HCT-116 [4] = assay: Antiproliferative activity against human HCT-116 cells overexpressing DDR1 assessed as inhibition of cell proliferation measured after 72 hrs by MTT assay; type: functional, cell-based; conditions: HCT-116, 72 h
Method in brief: (§2)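 Adherent cells seeded at 3000–4000 per well and dosed the next day with a dilution series in 100 μL medium. Exposure 72 h, then MTT incubation 4–5 h and absorbance read at 570 nm. Inhibition expressed as sample/control absorbance ratio; IC50 determined only for compounds giving […] inhibition at 10 μM.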

MDA-MB-231 [5] = assay: Antiproliferative activity against human MDA-MB-231 cells overexpressing DDR1 assessed as inhibition of cell proliferation measured after 72 hrs by MTT assay; type: functional, cell-based; conditions: MDA-MB-231, 72 h; method in brief: as §2

SMILES	inhibition at 10 µM (HCT-116 [1])	inhibition at 10 µM (MDA-MB-231 [2])	pIC50 [3]	pIC50 (HCT-116 [4])	pIC50 (MDA-MB-231 [5])
Cc1ccc(NC(=O)c2ccc(CN3CCOCC3)c(Cl)c2)cc1Oc1ccc(-c2n[nH]c3ncnc(N)c23)cc1	58.3%	96.5%	5.66	–	–
Cc1ccc(NC(=O)c2ccc(CN3CCOCC3)c(C(F)(F)F)c2)cc1Oc1ccc(-c2n[nH]c3ncnc(N)c23)cc1	20.5%	71.3%	6.38	< 5.00	–
Cc1ccc(NC(=O)c2cccc(CN3CCN(C)CC3)c2)cc1Oc1ccc(-c2n[nH]c3ncnc(N)c23)cc1	99.8%	99.3%	5.92	5.35	–
Cc1ccc(NC(=O)c2ccc(CN3CCN(C)CC3)c(C(F)(F)F)c2)cc1Oc1ccc(-c2n[nH]c3ncnc(N)c23)cc1	100%	97.9%	7.36	5.40	5.47
Cc1ccc(NC(=O)c2ccc(CN3CCN(C)CC3)c(F)c2)cc1Oc1ccc(-c2n[nH]c3ncnc(N)c23)cc1	73.2%	92.1%	–	–	–
Cc1ccc(NC(=O)c2ccc(CN3CCC(C)CC3)cc2)cc1Oc1ccc(-c2n[nH]c3ncnc(N)c23)cc1	99.9%	97.4%	–	5.86	5.56
Cc1ccc(NC(=O)c2ccc(CN3CCC(C)CC3)c(C(F)(F)F)c2)cc1Oc1ccc(-c2n[nH]c3ncnc(N)c23)cc1	73.7%	42.1%	5.55	–	< 5.00
Cc1ccc(NC(=O)c2ccc(CN3CCCC3)cc2)cc1Oc1ccc(-c2n[nH]c3ncnc(N)c23)cc1	100%	98.8%	–	5.52	–
Cc1ccc(NC(=O)c2ccc(CN3CCN(C)CC3)c(Cl)c2)cc1Oc1ccc(-c2n[nH]c3ncnc(N)c23)cc1	99.9%	99.2%	–	5.54	5.42
CCN1CCN(Cc2ccc(C(=O)Nc3ccc(C)c(Oc4ccc(-c5n[nH]c6ncnc(N)c56)cc4)c3)cc2)CC1	33.6%	88.7%	–	< 5.00	–
Cc1ccc(NC(=O)c2ccc(CN3CCOCC3)c(F)c2)cc1Oc1ccc(-c2n[nH]c3ncnc(N)c23)cc1	11.1%	93.1%	4.61	< 5.00	–
Cc1ccc(NC(=O)c2ccc(CN3CCCC3)c(C(F)(F)F)c2)cc1Oc1ccc(-c2n[nH]c3ncnc(N)c23)cc1	34.9%	98.5%	5.92	< 5.00	–
Cc1ccc(NC(=O)c2ccc(CN3CCN(C)CC3)cc2)cc1Oc1ccc(-c2n[nH]c3ncnc(N)c23)cc1	26.7%	94.5%	5.57	< 5.00	–
Cc1ccc(NC(=O)c2ccc(CN3CCCCC3)cc2)cc1Oc1ccc(-c2n[nH]c3ncnc(N)c23)cc1	99.6%	98.7%	–	5.70	5.57
Cc1ccc(NC(=O)c2ccc(CN3CCCCC3)c(C(F)(F)F)c2)cc1Oc1ccc(-c2n[nH]c3ncnc(N)c23)cc1	36.9%	29.6%	6.01	< 5.00	< 5.00
Cc1ccc(NC(=O)c2ccc(CN3CCN(C)CC3)c(I)c2)cc1Oc1ccc(-c2n[nH]c3ncnc(N)c23)cc1	99.7%	98.9%	6.88	5.35	5.49
CCN1CCN(Cc2ccc(C(=O)Nc3ccc(C)c(Oc4ccc(-c5n[nH]c6ncnc(N)c56)cc4)c3)cc2C(F)(F)F)CC1	99.7%	99.3%	7.15	5.26	5.41
Cc1ccc(NC(=O)c2ccc(CN3CCN(C)CC3)c(Br)c2)cc1Oc1ccc(-c2n[nH]c3ncnc(N)c23)cc1	99.5%	100%	–	5.18	–
CN1CCN(Cc2ccc(C(=O)Nc3cccc(Oc4ccc(-c5n[nH]c6ncnc(N)c56)cc4)c3)cc2C(F)(F)F)CC1	99.8%	98.2%	7.36	5.22	5.37
Cc1ccc(NC(=O)c2ccc(CN3CCOCC3)c(Br)c2)cc1Oc1ccc(-c2n[nH]c3ncnc(N)c23)cc1	35%	81.3%	5.61	< 5.00	–
Cc1ccc(C(=O)Nc2ccc(CN3CCN(C)CC3)c(C(F)(F)F)c2)cc1C#Cc1cnc2ccnn2c1	–	–	8.30	–	–
Cc1ccc(NC(=O)c2ccc(CN3CCOCC3)cc2)cc1Oc1ccc(-c2n[nH]c3ncnc(N)c23)cc1	97.2%	99%	–	5.31	5.45
Cc1cn(-c2cc(NC(=O)c3ccc(C)c(Nc4nccc(-c5cccnc5)n4)c3)cc(C(F)(F)F)c2)cn1 [NILOTINIB]	88.1%	93.6%	–	5.24	5.14
